Data published in ChEMBL document CHEMBL5154945, “Discovery and Optimization of Pyrrolopyrimidine Derivatives as Selective Disruptors of the Perinucleolar Compartment, a Marker of Tumor Progression toward Metastasis” (J Med Chem, 2022).

Columns and labels:
PC-3M = experiment: Anticancer activity in human PC-3M cells expressing PTB/GFP fusion protein assessed as perinucleolar compartment disassembly and measured after 24 hrs by Hoechst 33342 staining based microscopic method; format: functional, cell-based
Outline: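 Imaged by high-content microscopy. Nuclei with PNC spots ≥3 and >0 scored positive. PNC prevalence % = PNC-positive nuclei/total nuclei ×100, normalized to DMSO (0% activity) and 0% PNC (−100%). IC50 from concentration-response.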

[1] = Permeability of the compound at pH 7.4 incubated for 30 mins by UV plate reader based PAMPA assay; conditions: for permeability: pampa, pH 7.4, 0.5 h; for Papp at 0.5 h: PAMPA, pH 7.4
[2] = Microsomal stability in CD1 mouse liver microsomes assessed as half life measured upto 60 mins in presence of NADPH by LC-MS analysis; conditions: for t1/2: mouse, microsomes, 1 h; for half-life at 1 h: CD1, mouse, liver microsomes

| Compound | IC50 (PC-3M; read-out: IC50) [µM] | permeability [1] | t1/2 [2] [min] | IC50 (PC-3M; read-out: pIC50 (converted)) [µM] | Papp at 0.5 h [1] [nm/s] | half-life at 1 h [2] [min] |
| --- | --- | --- | --- | --- | --- | --- |
| N=c1c2c3c(n(CCc4ccccc4)c2ncn1[C@H]1CC[C@H](O)CC1)CCCC3 | > 20 | 204.6 10^-6 cm/s | 86.5 |  |  |  |
| N=c1c2c(-c3ccccc3)c(-c3ccccc3)n(CCc3ccccc3)c2ncn1C1CCOCC1 | 0.96 | > 1000 10^-6 cm/s | 14.5 | 10 |  |  |
| C[C@H]([C@@H](O)c1ccccc1)n1cnc2c(c(-c3ccccc3)c(-c3ccccc3)n2Cc2ccccc2)c1=N | > 20 | 606 10^-6 cm/s | 6.4 |  |  |  |
| N=c1c2c(-c3ccccc3)c(-c3ccccc3)n(Cc3ccccc3)c2ncn1CCCN1CCN(c2ccccc2)CC1 |  | > 1000 10^-6 cm/s | 14 | 23.4 |  |  |
| N=c1c2c(-c3ccccc3)c(-c3ccccc3)n(CC3CC3)c2ncn1CCCO | 6.31 | > 1000 10^-6 cm/s | 25.4 |  |  |  |
| N=c1c2c(-c3ccc4c(c3)OCO4)c(-c3ccc4c(c3)OCO4)n(Cc3ccccc3)c2ncn1C1CCOCC1 | > 20 |  |  |  |  |  |
| CCO/C=N/c1c(C#N)c(-c2ccccc2)c(-c2ccccc2)n1Cc1ccccc1 | > 20 |  |  |  |  |  |
| N=c1c2c(-c3ccccc3)c(-c3ccccc3)n(CCc3ccccc3)c2ncn1CCO |  | > 1000 10^-6 cm/s | 32.6 | 1.32 |  |  |
| N=c1c2c(-c3ccccc3)c(-c3ccccc3)n(Cc3ccc(S(N)(=O)=O)cc3)c2ncn1C1CCOCC1 |  |  | 70 | 1.17 | > 10000 |  |
| CN(C)CCn1cnc2c(c(-c3ccccc3)c(-c3ccccc3)n2Cc2ccccc2)c1=N |  | 1358 10^-6 cm/s | 14.3 | 2.95 |  |  |
| N=c1c2c(-c3ccccc3)c(-c3ccccc3)n(Cc3ccc(OC(F)(F)F)cc3)c2ncn1CCCO |  | > 1000 10^-6 cm/s |  | 4.37 |  |  |
| N=c1c2c(-c3ccccc3)c(-c3ccccc3)n(CC3CC3)c2ncn1C1CCOCC1 |  | > 1000 10^-6 cm/s | 68 | 0.832 |  |  |
| COc1ccc(-c2c(-c3ccc(OC)cc3)n(Cc3ccccc3)c3ncn(CCCO)c(=N)c23)cc1 | > 20 |  |  |  | > 10000 |  |
| N#Cc1c(-c2ccccc2)c(-c2ccccc2)n(Cc2ccccc2)c1/N=C/N[C@H]1CC[C@H](O)CC1 | > 20 | 327.5 10^-6 cm/s | 11.2 |  |  |  |
| N=c1c2c(-c3ccccc3)cn(Cc3ccccc3)c2ncn1CCO | > 20 | 1270.9 10^-6 cm/s | 9.2 |  |  |  |
| COc1ccc(CCn2cnc3c(c(-c4ccccc4)cn3Cc3ccccc3)c2=N)cc1OC | > 20 | > 1000 10^-6 cm/s | 2.9 |  |  |  |
| N=c1c2c(-c3ccccc3)c(-c3ccccc3)n(Cc3ccccc3)c2ncn1[C@@H]1CCCC[C@H]1O (relative stereo) |  | > 1000 10^-6 cm/s | 28.8 | 0.501 |  |  |
| COc1ccc(-c2c(-c3ccc(OC)cc3)n(Cc3ccccc3)c3ncn(C4CCOCC4)c(=N)c23)cc1 | > 20 | > 1000 10^-6 cm/s | 58.7 |  |  |  |
| N=c1c2c(-c3ccccc3)c(-c3ccccc3)n(Cc3ccc(S(N)(=O)=O)cc3)c2ncn1CC1CCOCC1 |  | < 1 10^-6 cm/s | 8.3 | 25.1 |  |  |
| N=c1c2c3c(n(CCc4ccccc4)c2ncn1CCCO)CCCC3 | > 20 |  |  |  | 8830 | 4.5 |
| N=c1c2c(-c3ccccc3)c(-c3ccccc3)n(Cc3ccccc3)c2ncn1CCO |  | > 1000 10^-6 cm/s | 25.1 | 0.832 |  |  |
| COc1ccc(-c2c(-c3ccc(OC)cc3)n(Cc3ccccc3)c3ncn([C@@H]4CCCC[C@H]4O)c(=N)c23)cc1 (mixture of isomers) | > 20 | > 1000 10^-6 cm/s | 29.2 |  |  |  |
| Cc1c(C)n(Cc2ccccc2)c2ncn(CCCO)c(=N)c12 | > 20 | 609.3 10^-6 cm/s |  |  |  | 120 |
| N=c1c2c(-c3ccccc3)c(-c3ccccc3)n(CC3CCCCC3)c2ncn1C1CCOCC1 |  |  |  | 2 |  |  |

| Compound | IC50 (PC-3M; read-out: IC50) [µM] | permeability [1] | t1/2 [2] [min] | IC50 (PC-3M; read-out: pIC50 (converted)) [µM] | Papp at 0.5 h [1] [nm/s] | half-life at 1 h [2] [min] |
| --- | --- | --- | --- | --- | --- | --- |
| COc1ccc(-c2c(-c3ccc(OC)cc3)n(Cc3ccccc3)c3ncn([C@H]4CC[C@H](O)CC4)c(=N)c23)cc1 | > 20 | 196 10^-6 cm/s |  |  |  |  |
| N=c1c2c(-c3ccccc3)c(-c3ccccc3)n(CC3CCCCC3)c2ncn1[C@H]1CC[C@H](O)CC1 |  |  |  | 2.75 |  |  |
| N=c1c2c(-c3ccccc3)c(-c3ccccc3)n(Cc3ccccc3)c2ncn1CC1CCOCC1 |  | > 1000 10^-6 cm/s | 7.1 | 10.7 |  |  |
| COc1ccc(-c2c(-c3ccc(OC)cc3)n(Cc3ccccc3)c3ncn(CCO)c(=N)c23)cc1 | > 20 | > 1000 10^-6 cm/s | 73.2 |  |  |  |
| N=c1c2c(-c3ccccc3)cn(Cc3ccccc3)c2ncn1Cc1ccco1 | > 20 | 1737 10^-6 cm/s | 3 |  |  |  |
| N=c1c2c(-c3ccccc3)c(-c3ccccc3)n(Cc3ccccc3)c2ncn1[C@H]1CC[C@@H](O)CC1 |  | > 1000 10^-6 cm/s | 52.3 | 0.832 |  |  |
| CCOC(CCCn1cnc2c(c(-c3ccccc3)c(-c3ccccc3)n2Cc2ccccc2)c1=N)OCC |  | > 1000 10^-6 cm/s | 4.3 | 23.4 |  |  |
| N=c1c2c(-c3ccccc3)c(-c3ccccc3)n(Cc3ccc(OC(F)(F)F)cc3)c2ncn1[C@H]1CC[C@@H](O)CC1 |  | 1246.89 10^-6 cm/s |  | 3.39 |  | 120 |
| N=c1c2c(-c3ccccc3)c(-c3ccccc3)n(Cc3ccccc3)c2ncn1[C@H](CO)Cc1ccccc1 | > 20 | < 1 10^-6 cm/s | 5.5 |  |  |  |
| N=c1c2c(-c3ccccc3)c(-c3ccccc3)n(Cc3ccccc3)c2ncn1CC1CCCO1 (configuration not stated) |  | > 1000 10^-6 cm/s | 6.5 | 9.33 |  |  |
| N=c1c2c(-c3ccccc3)c(-c3ccccc3)n(Cc3ccccc3)c2ncn1C[C@@H]1CCCC[C@H]1O (relative stereo) |  | > 1000 10^-6 cm/s | 2.4 | 2 |  |  |
| COc1ccc(Cn2c(-c3ccccc3)c(-c3ccccc3)c3c(=N)n(C4CCOCC4)cnc32)cc1 |  |  |  | 0.174 |  |  |
| COc1ccc(-c2c(-c3ccc(OC)cc3)n(Cc3ccccc3)c3ncn(CC4CCOC4)c(=N)c23)cc1 (configuration not stated) | > 20 | > 1000 10^-6 cm/s | 16.5 |  |  |  |
| N=c1c2c(-c3ccccc3)c(-c3ccccc3)n(Cc3ccccc3)c2ncn1C1CCN(Cc2ccccc2)CC1 |  |  | 32.2 | 5.01 |  |  |
| N=c1c2c3c(n(CCc4ccccc4)c2ncn1C1CCOCC1)CCCC3 | > 20 |  |  |  |  |  |
| OCCCNc1ncnc2c1c(-c1ccccc1)c(-c1ccccc1)n2Cc1ccccc1 | > 20 |  |  |  |  |  |
| N=c1c2c(-c3ccccc3)c(-c3ccccc3)n(CCc3ccccc3)c2ncn1C[C@@H]1CCCC[C@H]1O (relative stereo) | 2.72 |  | 4.3 | 0.955 |  |  |
| N=c1c2c(-c3ccccc3)c(-c3ccccc3)n(CC3CCCCC3)c2ncn1CCCO |  | > 1000 10^-6 cm/s |  | 26.9 |  |  |
| N=c1c2c(-c3ccccc3)c(-c3ccccc3)n(Cc3ccccc3)c2ncn1CCN | > 20 | 164.7 10^-6 cm/s |  |  |  |  |
| N=c1c2c(-c3ccccc3)c(-c3ccccc3)n(Cc3ccc(S(N)(=O)=O)cc3)c2ncn1CCCO |  | < 1 10^-6 cm/s | 26.7 |  |  |  |
| COc1ccc(-c2c(-c3ccc(OC)cc3)n(Cc3ccccc3)c3ncn([C@H]4CC[C@H](OC)CC4)c(=N)c23)cc1 | > 20 | > 1000 10^-6 cm/s |  |  |  |  |
| CO[C@H]1CC[C@H](n2cnc3c(c(-c4ccccc4)c(-c4ccccc4)n3Cc3ccccc3)c2=N)CC1 |  |  |  | 0.251 |  |  |
| CO[C@H]1CC[C@H](n2cnc3c(c(-c4ccccc4)c(-c4ccccc4)n3Cc3ccc(OC(F)(F)F)cc3)c2=N)CC1 |  |  |  | 1.1 |  |  |
| O[C@H]1CC[C@H](Nc2ncnc3c2c(-c2ccccc2)c(-c2ccccc2)n3Cc2ccccc2)CC1 | > 20 |  |  |  |  |  |
